# Assay outcomes (PubChem)
# This is a sample that favours compounds with a hit; in the whole collection about 0.77% have one here.
# hIAP inh = blocks human intestinal alkaline phosphatase. purified IAP, CDP-Star luminescence, 30 min. inhibition, % at 10 µM. hit rate 0.12% among 330,000. AID 2544;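 active = inhibition reaching a set limit with compound at 10 µM in the primary screen, cut at about 35% in these data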
# Target sequence (P09923 whole entry, looked up): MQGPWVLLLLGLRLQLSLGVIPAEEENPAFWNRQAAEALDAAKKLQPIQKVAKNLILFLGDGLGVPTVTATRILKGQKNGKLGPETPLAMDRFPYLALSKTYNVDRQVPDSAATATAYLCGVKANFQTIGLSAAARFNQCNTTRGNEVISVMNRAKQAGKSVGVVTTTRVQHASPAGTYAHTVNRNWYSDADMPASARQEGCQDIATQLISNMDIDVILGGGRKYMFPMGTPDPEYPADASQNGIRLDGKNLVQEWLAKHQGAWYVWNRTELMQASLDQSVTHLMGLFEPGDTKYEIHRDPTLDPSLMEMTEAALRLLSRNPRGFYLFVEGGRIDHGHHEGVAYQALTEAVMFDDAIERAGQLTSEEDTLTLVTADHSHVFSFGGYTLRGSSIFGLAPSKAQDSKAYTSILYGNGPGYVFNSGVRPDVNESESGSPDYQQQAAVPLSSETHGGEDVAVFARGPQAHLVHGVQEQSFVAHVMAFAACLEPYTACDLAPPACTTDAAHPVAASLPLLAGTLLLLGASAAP
# bIAP activator = intestinal alkaline phosphatase (bovine) activation | purified bovine IAP, CDP-star luminescence, 30 min; stronger effect = higher value; fold of DMSO-control signal, blank-subtracted | AID 1016 | activation factor at 20 µM | hit rate 0.17% among 200,000;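 active = activation factor of 2 or more at 20 µM, a signal rise over negative controls twice the positive control's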
# mIAP act = increases mouse intestinal alkaline phosphatase activity; muIAP, CDP-Star luminescence, 30 min; stronger effect = higher value; 1 = vehicle-only enzyme signal, 0 = enzyme-free wells; activation factor at 10 µM; hit rate 0.24% among 330,000; AID 2805;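 active = activation factor of at least 2 at 20 µM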
#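 System: Mouse IAP enzyme | Also added: CDP-Star substrate | Dosing: Compounds dispensed in DMSO | Schedule: 30 min enzyme-substrate-compound incubation at room temperature | Technique: Chemiluminescence readout | Control set: DMSO-only wells and no-enzyme negative control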
# hIAP act = increases human intestinal alkaline phosphatase activity. hit rate 0.16% among 330,000. activation factor at 10 µM. P09923. purified human IAP, CDP-Star luminescence, 30 min; stronger effect = higher value; 1 = vehicle-only enzyme, 0 = enzyme-free background;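 active = activation factor of the enzyme at least 2-fold when tested at 20 µM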
# mIAP inh = mouse IAP inhibition; purified mouse IAP, CDP-Star luminescence, 30 min; inhibition, % at 10 µM; hit rate 0.2% among 330,000;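 active = inhibition of at least 40% at 10 µM in the primary screen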
# bIAP inhibitor = intestinal alkaline phosphatase (bovine) inhibition. purified bovine IAP, CDP-star luminescence, 30 min. inhibition, % at 20 µM. 190,000 tested, under 10 active;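 active = over 50% inhibition of intestinal alkaline phosphatase at 20 µM in the single-dose screen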
#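 Assay system: bovine IAP enzyme; medium: DEA buffer 100 mM, pH 9.8, with MgCl2 1.0 mM, ZnCl2 0.02 mM; doses: 20 µM single dose; incubation: enzyme reaction for 30 min at room temperature; detection: CDP-star luminescence signal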
# A number is an active result; n = inactive; x = no result shown.
SMILES,hIAP inh,bIAP activator,mIAP act,hIAP act,mIAP inh,bIAP inhibitor
COc1ccc(NC(=O)c2ccc3c(=O)n(Cc4ccco4)c(=S)[nH]c3c2)c(OC)c1,n,n,n,n,45,n
S=C(NCc1ccc2c(c1)OCO2)Nc1ccc(-c2nc3ccccc3[nH]2)cc1,n,n,2.31,n,n,n
O=C(/C=C/c1ccc(O)c(O)c1)c1ccccc1O,70,x,n,n,n,x
CCOC1=C/C(=C/c2c(N)n3nc(CC(=O)N4CCCCC4)sc3nc2=O)C=CC1=O,n,x,n,n,n,x
Cc1ccc(C(C)C)c(OCCNC(=S)Nc2cccc3ccccc23)c1,n,n,2.3,n,n,n
Cc1cc(/C=N/n2cnnc2)c(C)n1-c1ccc(OCc2ccc(Cl)cc2Cl)cc1,n,2.5,n,n,n,n
C/C(=N\NC(=O)C1CCCC1)c1ccc(Cl)c(Cl)c1,n,x,n,n,63,x
S=C(NCC1CCCCC1)Nc1cccnc1,n,n,n,n,n,n
O=C(Nc1cccc2ccccc12)c1cn(-c2ccccc2)nc1-c1cccs1,n,n,2.2,n,n,n
O=S1(=O)N=C(N/N=C/c2cccs2)c2ccccc21,n,x,n,n,n,x
COc1ccc(C2/C(=C(/O)c3ccc(Br)cc3)C(=O)C(=O)N2C)cc1OC (stereo unspecified),n,x,n,n,n,x
O=C1NC(=S)S/C1=C\c1coc2ccc(O)cc2c1=O,n,x,n,n,46,x
COC(=O)c1ccccc1N1C(=O)C2C(C1=O)[C@H]1C=C[C@@H]2C1 (stereo partly specified),n,n,n,n,50.3,n
CSc1nsc(SC)c1NC(=O)OCCc1ccccn1,n,n,n,n,41,n
O=C1CCC/C(=N/NC(=O)c2sc3ccccc3c2Cl)C1,n,x,n,2.8,n,x
Cc1cccc(C(C)C)c1NC(=O)c1c(-c2ccccc2)noc1C,n,x,n,n,n,x
C#CCOCCOCCOCCNc1nc(N2CCN(C(=O)[C@H]([C@@H](C)CC)n3cc([C@@H](N)Cc4ccc(O)cc4)nn3)CC2)nc(N2CCN(C(=O)[C@H](Cc3cc4ccccc4[nH]3)n3cc([C@@H](N)C(C)CC)nn3)CC2)n1 (stereo partly specified),n,n,n,n,n,n
Cc1ccc2[nH]c(=O)c(C(c3nnnn3CCc3ccccc3)N3CCOCC3)cc2c1 (stereo unspecified),n,n,n,n,46,n
Cc1cccc(NS(=O)(=O)c2cnc[nH]2)c1,n,2,n,n,n,n
CCc1ccc(CN2CCC(N3CCC(C(=O)N4CCCC4)CC3)CC2)o1,n,x,n,n,n,x
COc1ccc(NC(=O)Nc2ccc(Br)c(C)c2)cc1,n,n,2.06,n,n,n
COc1cc(OC)cc(C(=O)NCC2CCCN(C(=O)c3csc(C(C)C)n3)C2)c1 (stereo unspecified),n,x,n,n,n,x
CC(C)N1CC(C(=O)Nc2ccccc2)CC1=O (stereo unspecified),n,n,n,n,n,n
CS(=O)(=O)N1CCC(C(=O)Nc2cccc(F)c2)CC1,n,x,n,n,n,x
COC(=O)c1cccc(Oc2cccc(C(F)(F)F)c2)n1,n,n,n,n,n,n
SMILES,hIAP inh,bIAP activator,mIAP act,hIAP act,mIAP inh,bIAP inhibitor
COc1ccc(-c2nn(-c3ccccc3C)cc2CNCCc2cnc[nH]2)cc1F,n,2.3,n,n,n,n
CCN(CC(=O)NCc1ccc(F)cc1)Cc1nc2ccccc2c(=O)[nH]1,n,2,n,n,n,n
Cc1cc(OCCCCn2ccnc2)cc(C)c1Cl,n,16,n,n,n,n
S=C(NCCNCc1ccccc1)NC1CCCCC1,n,n,2.1,n,n,n
Cc1cccc(/C(N)=N/OC(=O)c2cccc3ccccc23)c1,40.1,x,n,n,n,x
Cc1onc(-c2ccccc2)c1C(=O)Nc1ccc(OC(C)C)cc1,n,n,n,n,n,n
C[C@H](CO)N1C[C@H](C)[C@@H](CN(C)C(=O)Nc2ccc(C(F)(F)F)cc2)Oc2ccc(NC(=O)Nc3ccc4c(c3)OCO4)cc2C1=O,n,x,2.38,n,n,x
COC(=O)c1ccc(NC(=S)NCCc2ccccc2C)cc1,n,n,2,n,n,n
CC1CC(C)CN(S(=O)(=O)c2ccc(NC(=O)[C@@H]3CCCN3C(=O)c3cccs3)cc2)C1 (stereo partly specified),n,x,n,n,50,x
O=C(CSc1ccccn1)Nc1ccccc1F,n,n,n,n,n,n
CC(NC(=O)NC1CCCCC1)C(c1cccs1)N1CCOCC1 (stereo unspecified),n,n,n,n,n,n
Cc1ccc(NC(=S)NC(NC(=O)c2ccco2)C(Cl)(Cl)Cl)cc1 (stereo unspecified),n,n,n,n,n,n
Cc1ccc(CNC(=O)Nc2ccccc2)n1C,n,x,n,n,n,x
COc1ccc(NC(=O)Nc2ccc3c(c2)C(=O)N([C@H](C)CO)C[C@H](C)[C@@H](CN(C)S(=O)(=O)c2ccccc2)O3)cc1,n,x,3.31,n,n,x
Cc1cc(C)n(-c2nc(NCCC(C)C)c3c4c(sc3n2)COC(C)(C)C4)n1,x,2.4,x,x,x,n
CCC(C)c1ccc(C(C)NC(=S)NCc2ccc(F)cc2)cc1 (stereo unspecified),n,x,2.57,n,n,x
Cc1ccc(NC(=S)NC(C)CCc2ccccc2)cc1C (stereo unspecified),n,n,2.5,n,n,n
CC(C)[C@H]1COCCS(=O)(=O)N1Cc1ccccc1-c1ccccc1,x,x,n,x,n,x
C[C@@H](C(=O)Nc1ccc2ccccc2c1)[C@@H]1C[C@@]1(C)[C@@H](NC(=O)c1ccccc1)c1ccccc1,n,n,2.3,n,n,n
Cn1nc(OC(=O)Nc2ccccc2)cc1C(F)(F)F,n,n,n,n,n,n
CNS(=O)(=O)c1cccc(C(=O)OCc2cc(=O)oc3c(C)c(O)ccc23)c1,n,x,n,n,n,x
Cc1oc(-c2cc(Cl)cc(Cl)c2)cc1C(=O)NCCc1ccccc1,n,n,3.63,n,n,n
CC(=O)c1ccc(NC(=O)c2ccc(CNc3c(N4CCOCC4)c(=O)c3=O)cc2)cc1,n,x,n,n,n,x
CCCCCCOc1ccc(N2C(=O)CC(N3CCN(CCN=CC4C(=O)CC(C)(C)CC4=O)CC3)C2=O)cc1 (stereo unspecified),n,n,n,n,n,n
